According to article PMC7531564 (mAbs, 2020):
Numbering of substitutions follows the chain as printed.

Experiments:
[1] = target: T1, ARG2-C0021158 Fab complex (Homo sapiens, UniProt P78540); assay: Isothermal titration calorimetry with ARG2-C0021158 Fab complex; assay type: binding; conditions: ARG2 + C0021158 Fab 1:1 mix, 20 µM each
T1 sequence (P78540 23-354): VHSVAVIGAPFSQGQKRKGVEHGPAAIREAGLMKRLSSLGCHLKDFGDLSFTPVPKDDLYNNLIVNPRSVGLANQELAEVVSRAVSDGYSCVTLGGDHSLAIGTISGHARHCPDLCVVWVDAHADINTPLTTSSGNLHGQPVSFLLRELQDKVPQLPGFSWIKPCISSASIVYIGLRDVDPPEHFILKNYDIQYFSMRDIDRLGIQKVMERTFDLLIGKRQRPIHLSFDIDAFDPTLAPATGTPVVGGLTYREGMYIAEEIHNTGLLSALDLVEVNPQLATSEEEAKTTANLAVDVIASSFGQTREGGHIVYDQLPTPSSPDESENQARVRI
In short: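 ITC on a MicroCal VP at 25°C. Recombinant human ARG2 and test Fab were mixed 1:1 at 20 µM each (ARG2 as monomer) and pre-incubated 1 h at 20°C. Boronic acid arginase-inhibitor ligand at 0.50 mM was then titrated in. Isotherms were fitted to a one-site binding model.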

human ARG2 = target: T2, human ARG2 (Homo sapiens, UniProt P78540); assay: Isothermal titration calorimetry with free ARG2; assay type: binding; conditions: KD (ITC), free ARG2 20 µM monomer, 25°C
T2 sequence (P78540 23-354): T1 sequence (P78540 23-354)
In short: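 ITC on a MicroCal VP at 25°C. A 750 µM (0.75 mM) boronic acid arginase-inhibitor ligand was titrated into 20 µM recombinant human ARG2 (monomer concentration). Thermograms were integrated, and isotherms were fitted to a one-site (one-to-one) binding model. Error was taken as a 68.3% confidence interval.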

mouse cancer models = conditions: cited from earlier work
[2] = test system: CD3/CD28 co-stimulated T-cells; assay: In vitro T-cell proliferation assay; assay type: cell-based, human; conditions: ARG2 15 µg/ml; BrdU
In short: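 Human PBMCs were isolated from leukocyte cones by Ficoll gradient, and T cells were enriched by negative selection. 40000 cells/well in RPMI 1640 with 5% human serum albumin were activated with CD3/CD28 (1:40) for 45 min at 37°C, 5% CO2. Antibody titrations in TBS/NaCl were added for 30 min, then recombinant human trimeric ARG2 (15 µg/ml final). Incubation lasted 96 h total, with BrdU added at 78 h and read by ELISA. Data were expressed as % of control, with EC50 from a four-parameter fit.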

mRCC CL-19 cell line = conditions: high expressing ARG2 mRCC CL-19 cell line; cited from earlier work
[3] = target: biotinylated recombinant human ARG2 trimer (human, UniProt P78540, biotin (site not stated))
[4] = target: recombinant human Arginase 2 (ARG2) trimer, residues 23-354, C-terminal His6-tag (human, UniProt P78540); assay: crystal structure
crystal structure = target: the molecule itself; assay: crystal structure

## Cl.N[C@@H](CSCCB(O)O)C(=O)O [BEC, S-(2-Boronoethyl)-L-cysteine hydrochloride]
[1]
  binding to C0021158-bound ARG2 (ITC): no interaction
Human ARG2
  Kd: ~7 µM

## C[C@H](N)C(=O)N1C[C@H](CCCB(O)O)[C@](N)(C(=O)O)C1 [CB-1158]
Mouse cancer models; mouse cancer models
  tumor growth: reduces tumor growth

## NC(=NCCC[C@H](N)C(=O)O)NO [NHLA, N^G-hydroxy-L-arginine]
[2]
  restoration of ARG2-inhibited T-cell proliferation: partially restore

## N=C(NO)NCC[C@H](N)C(=O)O [nor-NOHA, N^ω-hydroxy-nor-L-arginine]
Mouse cancer models; in vivo mouse models
  anti-tumor effect in vivo: anti-tumor effects
mRCC CL-19 cell line
  cell growth: significantly suppressed cell growth

B1: C0021177 (antibody, V domains shown)
VH: EVQLLESGGGLVQPGGSLRLSCAASGFTFRYEVAAWVRQAPGKGLEWVSAISGPAPKGYYADSVKGRFTISRDNSKNTLYLQMNSLRAEDTAVYYCARLRADLGLYMDLWGRGTLVTVSS
VL: QSELTQPPTASAAPGQKVTISCSGSSSNIGNHYVSWYQQLPGTAPKLLIYDTTVLSSGIPDRFSGSKSGTSATLGITGLQTGDEADYYCGTWDELTSNLVFGGGTKLTVL
[3]
  Kd: 0.000173 µM

B2: C0021158 Fab (Fab, V domains shown)
VH: B1 VH with A55I
VL: B1 VL with E3V, T9S, A10V, T52N, T53S, V54E, L55R, S56T, S57A, I59V
[4]
  stoichiometry N: 3 Fab per ARG2 trimer

B3: recombinant human Arginase 2 (ARG2) trimer, residues 23-354, C-terminal His6-tag (enzyme, UniProt P78540 23-354, looked up)
chain: T1 sequence (P78540 23-354)
Crystal structure
  stoichiometry N: 3
